Data reported in publication PMC4864154 (Journal of molecular biology, 2014).
Like-named read-outs stand apart in the source and are kept apart here.

Legend:
WT GluN1/2A = WT GluN1/2A (Rattus norvegicus, UniProt P35439+Q00959); test: Two-electrode voltage-clamp, steady-state block in Xenopus oocytes, WT receptor; format: cell-based
GluN1-N616G/2A = GluN1-N616G/2A (Rattus norvegicus, UniProt P35439+Q00959, N616G); format: cell-based
GluN1-I619G/2A = GluN1-I619G/2A (Rattus norvegicus, UniProt P35439+Q00959, I619G); format: cell-based
Summary of the method: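 Xenopus oocytes were injected with cRNA for rat GluN1-1a I619G (site-directed mutant, sequence-verified) at 1 ng and WT GluN2A at 10 ng per oocyte. Two-electrode voltage clamp at -60 mV in buffer of 115 mM NaCl, 2 mM KCl, 5 mM HEPES and 1.8 mM BaCl2, pH 7.6. Percent steady-state block of agonist-evoked current by 100 nM test compound or 0.5 mM Mg2+. Mean + SEM from 4–8 oocytes; ANOVA against WT.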

[1] = target: GluN1 S617 Gly-substituted GluN1/2A (Rattus norvegicus, UniProt P35439+Q00959, S617G); format: cell-based
[2] = target: recombinant GluN1/2A receptors (Rattus norvegicus, UniProt P35439+Q00959); format: cell-based
[3] = target: GluN1 E621 Gly-substituted GluN1/2A (Rattus norvegicus, UniProt P35439+Q00959, E621G); format: cell-based; settings: 100 nM ArgTX-636, -60 mV
Summary of the method: (§1)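 Rat GluN1-1a and GluN2A cDNAs carrying Gly substitutions made by site-directed mutagenesis and sequence-verified. Xenopus oocytes were each injected with cRNA (1 ng GluN1, 10 ng GluN2A). Two-electrode voltage clamp at -60 mV in buffer of 115 mM NaCl, 2 mM KCl, 5 mM HEPES and 1.8 mM BaCl2, pH 7.6. Percent block of agonist-evoked steady-state current by 100 nM test compound. Mean + SEM from 4–8 oocytes; ANOVA against WT.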

[4] = target: GluN2A N614 Gly-substituted GluN1/2A (Rattus norvegicus, UniProt P35439+Q00959, N614G); format: cell-based; settings: 100 nM ArgTX-636, -60 mV
Summary of the method: as §1

[5] = target: GluN2A N615 Gly-substituted GluN1/2A (Rattus norvegicus, UniProt P35439+Q00959, N615G); format: cell-based; settings: 100 nM ArgTX-636, -60 mV
Summary of the method: as §1

[6] = target: GluN2A S616 Gly-substituted GluN1/2A (Rattus norvegicus, UniProt P35439+Q00959, S616G); format: cell-based; settings: 100 nM ArgTX-636, -60 mV
Summary of the method: as §1

[7] = target: GluN2A V617 Gly-substituted GluN1/2A (Rattus norvegicus, UniProt P35439+Q00959, V617G); format: cell-based; settings: 100 nM ArgTX-636, -60 mV
Summary of the method: as §1

[8] = test system: GluN1/2A and GluN1/2B over GluN1/2C and GluN1/2D NMDAR subtypes; settings: ref [44]; [48]; cited from earlier work
[9] = holding potential -80 mV, Glu 100 μM, Gly 50 μM, HEK293

GluN1-N616G/2A, sequence (Q00959 23-1464, other chains not shown): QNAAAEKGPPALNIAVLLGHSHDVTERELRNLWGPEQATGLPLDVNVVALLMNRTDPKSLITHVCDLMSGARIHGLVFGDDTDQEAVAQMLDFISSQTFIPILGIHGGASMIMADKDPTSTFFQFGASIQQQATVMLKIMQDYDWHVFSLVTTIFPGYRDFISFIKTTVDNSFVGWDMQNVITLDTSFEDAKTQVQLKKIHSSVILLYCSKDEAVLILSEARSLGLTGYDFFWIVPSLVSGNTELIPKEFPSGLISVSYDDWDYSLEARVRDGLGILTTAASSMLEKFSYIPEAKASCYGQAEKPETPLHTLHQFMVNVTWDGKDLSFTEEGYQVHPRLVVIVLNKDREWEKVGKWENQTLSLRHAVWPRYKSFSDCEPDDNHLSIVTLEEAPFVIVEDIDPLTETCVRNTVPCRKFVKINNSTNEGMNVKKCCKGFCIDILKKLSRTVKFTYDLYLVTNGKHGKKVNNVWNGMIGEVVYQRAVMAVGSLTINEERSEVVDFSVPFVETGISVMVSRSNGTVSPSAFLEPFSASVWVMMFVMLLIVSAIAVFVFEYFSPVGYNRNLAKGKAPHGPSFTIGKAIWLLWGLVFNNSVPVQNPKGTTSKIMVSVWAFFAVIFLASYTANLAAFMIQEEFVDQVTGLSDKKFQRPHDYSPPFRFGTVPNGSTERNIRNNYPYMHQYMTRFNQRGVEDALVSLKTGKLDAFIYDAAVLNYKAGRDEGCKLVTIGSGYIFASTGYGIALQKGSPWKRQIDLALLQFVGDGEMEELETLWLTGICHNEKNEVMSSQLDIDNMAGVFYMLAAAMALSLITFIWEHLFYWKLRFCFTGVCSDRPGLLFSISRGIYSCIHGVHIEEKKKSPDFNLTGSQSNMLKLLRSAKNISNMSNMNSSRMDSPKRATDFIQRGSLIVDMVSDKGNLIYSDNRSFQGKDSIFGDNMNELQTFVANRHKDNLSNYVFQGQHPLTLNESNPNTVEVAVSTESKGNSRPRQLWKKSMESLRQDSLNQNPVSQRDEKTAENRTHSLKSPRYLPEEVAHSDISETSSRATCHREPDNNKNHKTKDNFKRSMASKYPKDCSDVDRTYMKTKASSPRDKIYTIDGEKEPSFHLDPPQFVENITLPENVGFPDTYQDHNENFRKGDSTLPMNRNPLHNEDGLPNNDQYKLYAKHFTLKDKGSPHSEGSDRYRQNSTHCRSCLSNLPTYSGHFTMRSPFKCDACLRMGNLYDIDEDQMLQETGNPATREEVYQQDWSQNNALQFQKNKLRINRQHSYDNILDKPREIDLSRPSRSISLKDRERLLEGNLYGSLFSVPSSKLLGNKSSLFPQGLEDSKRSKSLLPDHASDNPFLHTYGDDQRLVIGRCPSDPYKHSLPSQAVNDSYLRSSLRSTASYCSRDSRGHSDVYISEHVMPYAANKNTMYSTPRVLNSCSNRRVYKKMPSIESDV
recombinant GluN1/2A receptors, sequence (Q00959 23-1464, other chains not shown): as above
GluN1 S617 Gly-substituted GluN1/2A, sequence (Q00959 23-1464, other chains not shown): as above

For `[Mg+2]` [Mg^2+], the percent steady-state block (WT GluN1/2A; 0.5 mM Mg^2+, WT) was 88%, the percent steady-state block (GluN1-N616G/2A; 0.5 mM Mg^2+, GluN1-N616G/2A) was 28% and the percent steady-state block (GluN1-I619G/2A; 0.5 mM Mg^2+, GluN1-I619G/2A) was 53%.

For `C[C@]12N[C@H](Cc3ccccc31)c1ccccc12` [MK-801, dizocilpine], the percent steady-state block (WT GluN1/2A) was 75%, the percent steady-state block (GluN1-N616G/2A) was “less than 40%” and the percent steady-state block [1] was “less than 40%”.

With `NC(=O)C[C@H](NC(=O)Cc1ccc(O)cc1O)C(=O)NCCCCCNCCCNCCCNC(=O)[C@@H](N)CCCN=C(N)N` [ArgTX-636, argiotoxin-636] the “decrease in dissociation rate over -60 to -100 mV” value ([2]; 500 nM ArgTX-636, -60 to -100 mV range) was “less than 2 fold”, the “increase in rate of onset of block per 20-mV negative depolarization” value ([2]; 500 nM ArgTX-636, membrane potential below -60 mV) was “approximately 5 fold” and the “steady-state block of the current” value ([2]; 500 nM ArgTX-636 for 6 s, 100 μM Glu, -80 mV) was 96 ± 1%. For the same compound, the “fold higher association rate constant compared to memantine” value ([2]; ArgTX-636 Kon vs literature memantine Kon) was “approximately 10 fold”, the “association rate constant (Kon) with the open channel” value [2, 9] was 4.4 ± 0.3 × 10^6 M^-1 s^-1 and the “dissociation rate constant (Koff) with the open channel” value [2, 9] was 0.36 ± 0.09 s⁻¹. For the same compound, the “mechanism of block (trapping)” value ([2]; recovery after wash in absence of agonist, 500 nM ArgTX-636, -80 mV) was “trapping blocker”, the percent steady-state block (GluN1-N616G/2A; 100 nM ArgTX-636, -60 mV, GluN1 N616G) was 78% and the percent steady-state block ([1]; 100 nM ArgTX-636, -60 mV, GluN1 S617G) was “less than 15%”. For the same compound, the percent steady-state block (GluN1-I619G/2A; 100 nM ArgTX-636, -60 mV, GluN1 I619G) was “less than 15%”, the percent steady-state block [3] was “less than 15%” and the percent steady-state block [4] was about 100%. The percent steady-state block [5] was about 100%, the percent steady-state block [6] was about 100% and the percent steady-state block [7] was about 100%. The “selectivity for GluN1/2A and GluN1/2B over GluN1/2C and GluN1/2D” value [8] was “more than 20 fold”.
